Measurements of several laboratories.
Lines come from different studies, so protocols differ.
Target: Glycogen synthase kinase-3 alpha (GSK3A, Homo sapiens, UniProt P49840)

Compound | test | test system | conditions | measurement | value
O=C1Nc2ccc(Cl)cc2C1=Cc1cc(Cl)c(O)c(Cl)c1 | cell-free assay |  | 0.5 µM | remaining signal | 76.1%
CCN(CC)c1ccc(C2=NNC(=O)CC2C)cc1[N+](=O)[O-] (stereo not shown) | enzyme activity, inhibitor |  | 10 µM | remaining activity | 89%
CC(C)(O)[C@H]1CC[C@H](Nc2ccc3ncc(-c4cccc(C(F)(F)F)c4)n3n2)CC1 | enzyme activity, inhibitor |  | 1 µM | remaining activity | 90%
COc1cccc2c(NCc3ccccc3)nc(-n3c(N)nc4ccccc43)nc12 | target engagement in cells, inhibitor, chemoproteomics |  | 20 mM | inhibition | 2%
Cc1ccc(Nc2nccc(N(C)c3ccc4c(C)n(C)nc4c3)n2)cc1S(N)(=O)=O | enzyme activity, inhibitor |  | 0.3 µM | inhibition | -12%
CNC(=O)c1cc(Oc2ccc(NC(=O)Nc3ccc(Cl)c(C(F)(F)F)c3)cc2)ccn1 | cell-free assay |  | 0.5 µM | remaining signal | 103%
COc1cc2ncnc(Nc3ccc(Oc4ccccc4)c(C)c3C)c2cc1OC | enzyme activity, inhibitor |  | 1 µM | inhibition | 2%
O=C(N[C@H]1CCCCC/C=C\C2C[C@@]2(C(=O)O)NC(=O)[C@@H]2C[C@@H](Oc3ccncc3)CN2C1=O)OC1CCCC1 (stereo partly shown) | cell-free assay, competition with immobilised ligand |  | 1 µM | remaining binding | 100%
O=C(Nc1cnn(-c2csc(C(=O)NC3COC3)c2)c1)Nc1c(F)cccc1Cl | enzyme activity, inhibitor |  | 5 µM | remaining activity | 93.5%
Cc1cc(-n2nc(Cc3cc(F)cc(C(F)(F)F)c3)nc2C)ccc1C(N)=O | cell-free assay, competition with immobilised ligand |  | 1 µM | remaining binding | 97%
CCCOc1ccc(OC)c(F)c1C(=O)c1ccc(C(=O)N[C@@H]2CNC[C@H]2NC(=O)c2ccc3[nH]ncc3c2)cc1 | enzyme activity, inhibitor |  | 10 µM | remaining activity | 89%
CS(=O)(=O)N1CCCC(NC(=O)[C@H](CCC2CCCCC2)NC(=O)c2ccc(CNc3ncnc4c3nnn4-c3ccccc3)cc2)C1 (stereo partly shown) | cell-free assay, competition with immobilised ligand |  | 0.1 µM | remaining binding | 100%
Cc1ccc(NC(=O)c2ccc(C)c(C(F)(F)F)c2)cc1C#Cc1nn(C2CCC(O)CC2)c2ncnc(N)c12 (stereo not shown) | cell-free assay, inhibitor |  | 10 µM | remaining signal | 79%
O=C(O)[C@@H]1[C@@H](Cn2nnc3ccccc3c2=O)CC[C@H]1C(=O)c1ccc(OCCC2CCOCC2)cc1 | cell-free assay, competition with immobilised ligand |  | 1 µM | remaining binding | 93%
CNc1cc(Oc2cc(C(=O)Nc3cc(N4CCN(C)CC4)cc(C(F)(F)F)c3)ccc2C)ncn1 | target engagement in cells, inhibitor, chemoproteomics | Huh-7 | 1 µM | inhibition | -23.9%
Cc1nc(Cc2cccc(C(F)(F)F)c2)sc1-c1ccc(C(N)=O)nc1 | cell-free assay, competition with immobilised ligand |  | 1 µM | remaining binding | 82%
Cc1cc(NC(=O)c2cccc3cc(-c4cccc5[nH]nc(N)c45)ccc23)ccc1F | enzyme activity, inhibitor |  | 0.1 µM | activity vs control | 121%
CN([C@@H]1CCc2c(CC(=O)O)c3cc(S(C)(=O)=O)ccc3n2C1)S(=O)(=O)c1ccc(F)cc1 | cell-free assay, competition with immobilised ligand |  | 1 µM | remaining binding | 100%
Cc1cnc(NC2CCOCC2)nc1-n1cnc(C(=O)NC(CN)c2cc(F)cc(Cl)c2)c1 (stereo not shown) | enzyme activity, inhibitor, radiometric |  | 1 µM | remaining activity | 8%
